Read-outs that look alike come from different tables or passages of the source.
Assays:
[1] = biological target: CYP2C9 (Homo sapiens, UniProt P11712); experiment: reversible cytochrome P450 inhibition; format: in vitro ADME
Procedure, shortened: (§1)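 Reversible inhibition of human CYP isoforms tested with isoform-specific probe substrates. Time-dependent (mechanism-based) inhibition was also assessed.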

[2] = solubility by equilibration in physiologically-relevant media; format: physicochemical
[3] = biological target: Minipig DHODH (Sus scrofa, UniProt F1S3B0); experiment: DHODH inhibition, DCIP-based assay; format: biochemical
Minipig DHODH, sequence (F1S3B0 1-395): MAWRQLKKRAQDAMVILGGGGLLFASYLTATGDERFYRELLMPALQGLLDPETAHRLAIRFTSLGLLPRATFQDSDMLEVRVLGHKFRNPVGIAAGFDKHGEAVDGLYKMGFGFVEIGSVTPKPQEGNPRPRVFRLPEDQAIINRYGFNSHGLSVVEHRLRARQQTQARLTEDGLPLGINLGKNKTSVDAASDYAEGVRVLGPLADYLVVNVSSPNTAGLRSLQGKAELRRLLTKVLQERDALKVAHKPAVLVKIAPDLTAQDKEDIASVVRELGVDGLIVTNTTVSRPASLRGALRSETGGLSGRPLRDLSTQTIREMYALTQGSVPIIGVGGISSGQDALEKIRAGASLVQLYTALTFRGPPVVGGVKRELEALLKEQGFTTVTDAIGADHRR

[4] = biological target: Ca_1.2 channel (Homo sapiens, UniProt Q13936); experiment: Ca_1.2 channel assay; format: cell-based
Procedure, shortened: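 Channel activity measured by IonWorks automated patch-clamp electrophysiology at a contract lab.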

[5] = system: Caco-2 cell monolayers; experiment: Caco-2 cell permeability; format: in vitro ADME; details: both directions
[6] = metabolic stability in liver microsomes; format: in vitro ADME; details: dog
[7] = biological target: P. falciparum DHODH (Plasmodium falciparum, UniProt Q08210); experiment: DHODH inhibition, DCIP-based spectrophotometric steady-state assay; format: biochemical
P. falciparum DHODH, sequence (Q08210 158-569 limits assumed): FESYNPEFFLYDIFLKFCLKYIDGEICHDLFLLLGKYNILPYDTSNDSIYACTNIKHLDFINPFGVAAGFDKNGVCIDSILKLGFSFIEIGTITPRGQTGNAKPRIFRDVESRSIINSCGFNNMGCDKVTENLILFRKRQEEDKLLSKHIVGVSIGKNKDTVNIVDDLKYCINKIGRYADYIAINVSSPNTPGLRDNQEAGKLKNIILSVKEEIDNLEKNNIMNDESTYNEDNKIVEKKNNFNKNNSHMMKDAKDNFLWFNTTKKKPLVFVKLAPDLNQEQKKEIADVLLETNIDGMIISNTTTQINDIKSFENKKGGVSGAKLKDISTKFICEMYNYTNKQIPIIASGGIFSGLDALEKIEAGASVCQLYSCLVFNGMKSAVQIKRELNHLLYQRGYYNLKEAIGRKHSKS

[8] = system: P. vivax field isolates; experiment: ex vivo 48 h schizont maturation assay; format: cell-based
Procedure, shortened: (§2)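 Field isolates came from patients at malaria clinics in Timika, Papua, Indonesia, and were tested in a 48 h schizont maturation assay adapted from the WHO microtest at 2% hematocrit. P. falciparum was run in RPMI 1640 with 10% AB+ human serum. P. vivax was run in McCoy's 5A with 20% AB+ human serum.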

[9] = system: P. cynomolgi large and small forms; experiment: P. cynomolgi liver stage assay in primary rhesus monkey hepatocytes; format: cell-based; details: concentrations at or below 10 μM; human serum-based media
[10] = biological target: P. berghei DHODH (PbDHODH) (Plasmodium berghei, UniProt A0A509AEH5); experiment: DHODH inhibition, DCIP-based assay; format: biochemical
P. berghei DHODH (PbDHODH), sequence (A0A509AEH5 132-517): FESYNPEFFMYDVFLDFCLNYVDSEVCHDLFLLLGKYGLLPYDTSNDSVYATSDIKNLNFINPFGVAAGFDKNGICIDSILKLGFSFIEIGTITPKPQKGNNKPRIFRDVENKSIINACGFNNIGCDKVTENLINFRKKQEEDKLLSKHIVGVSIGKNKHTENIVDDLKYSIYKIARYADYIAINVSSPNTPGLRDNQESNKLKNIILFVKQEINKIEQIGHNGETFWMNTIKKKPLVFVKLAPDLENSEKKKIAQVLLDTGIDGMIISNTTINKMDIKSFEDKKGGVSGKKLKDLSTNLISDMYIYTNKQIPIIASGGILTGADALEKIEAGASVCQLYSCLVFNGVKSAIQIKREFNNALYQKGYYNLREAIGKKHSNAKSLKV

[11] = system: P. falciparum 3D7A parasites; experiment: in vitro kill rate; format: cell-based; details: for EC50: Plasmodium falciparum, 3D7, 48 h
[12] = system: P. falciparum field isolates; experiment: P. falciparum clinical isolates; format: cell-based; details: Plasmodium falciparum, 72 h, read-out: unbound EC50
[13] = biological target: CYP2D6 (Homo sapiens, UniProt P10635); experiment: reversible cytochrome P450 inhibition; format: in vitro ADME
CYP2D6, sequence (P10635 whole entry): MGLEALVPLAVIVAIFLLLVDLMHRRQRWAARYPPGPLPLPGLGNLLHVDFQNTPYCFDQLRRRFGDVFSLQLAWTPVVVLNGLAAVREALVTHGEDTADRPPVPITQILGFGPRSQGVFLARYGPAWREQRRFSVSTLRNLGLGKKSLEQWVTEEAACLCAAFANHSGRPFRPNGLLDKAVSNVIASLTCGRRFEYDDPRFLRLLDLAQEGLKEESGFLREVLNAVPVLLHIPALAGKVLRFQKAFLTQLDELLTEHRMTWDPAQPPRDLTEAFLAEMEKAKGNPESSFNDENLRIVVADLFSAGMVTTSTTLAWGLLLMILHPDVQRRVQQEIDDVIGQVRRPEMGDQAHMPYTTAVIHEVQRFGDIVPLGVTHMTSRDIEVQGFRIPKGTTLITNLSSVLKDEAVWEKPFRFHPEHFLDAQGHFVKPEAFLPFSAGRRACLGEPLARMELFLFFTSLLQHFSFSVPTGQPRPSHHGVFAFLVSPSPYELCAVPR
Procedure, shortened: as §1

[14] = human pharmacokinetic and dose predictions
Procedure, shortened: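 Human PK was predicted by PBPK modelling from human liver microsome clearance. Allometric scaling of unbound clearance after IV dosing in mouse, rat and dog served as a comparison. Half-life was derived from predicted clearance and Vss. A plasma profile was simulated for a single 200 mg oral dose in the fasted state.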

[15] = incubation in cryopreserved hepatocytes; format: in vitro ADME, human; details: 10 μM over 120 minutes
Procedure, shortened: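 Human cryopreserved hepatocytes at 1 × 10^6 cells/mL were incubated with test compound at 10 μM. Metabolites were assigned by accurate mass measurement.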

[16] = biological target: Rabbit DHODH (Oryctolagus cuniculus, UniProt G1SWF3); experiment: DHODH inhibition, DCIP-based assay; format: biochemical
Rabbit DHODH, sequence (G1SWF3 1-395): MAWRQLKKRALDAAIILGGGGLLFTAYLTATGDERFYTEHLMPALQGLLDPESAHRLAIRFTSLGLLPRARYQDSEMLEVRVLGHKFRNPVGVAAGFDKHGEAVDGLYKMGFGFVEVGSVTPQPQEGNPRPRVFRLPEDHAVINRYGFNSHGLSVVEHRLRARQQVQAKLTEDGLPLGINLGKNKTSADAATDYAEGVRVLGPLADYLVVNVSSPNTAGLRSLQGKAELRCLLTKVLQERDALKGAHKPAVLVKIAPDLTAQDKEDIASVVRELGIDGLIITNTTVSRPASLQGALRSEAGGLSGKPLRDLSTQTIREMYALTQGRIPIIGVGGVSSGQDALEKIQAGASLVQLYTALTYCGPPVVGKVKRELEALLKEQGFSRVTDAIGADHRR

[17] = biological target: Rat DHODH (Rattus norvegicus, UniProt Q63707); experiment: DHODH inhibition, DCIP-based assay; format: biochemical
Rat DHODH, sequence (Q63707 whole entry): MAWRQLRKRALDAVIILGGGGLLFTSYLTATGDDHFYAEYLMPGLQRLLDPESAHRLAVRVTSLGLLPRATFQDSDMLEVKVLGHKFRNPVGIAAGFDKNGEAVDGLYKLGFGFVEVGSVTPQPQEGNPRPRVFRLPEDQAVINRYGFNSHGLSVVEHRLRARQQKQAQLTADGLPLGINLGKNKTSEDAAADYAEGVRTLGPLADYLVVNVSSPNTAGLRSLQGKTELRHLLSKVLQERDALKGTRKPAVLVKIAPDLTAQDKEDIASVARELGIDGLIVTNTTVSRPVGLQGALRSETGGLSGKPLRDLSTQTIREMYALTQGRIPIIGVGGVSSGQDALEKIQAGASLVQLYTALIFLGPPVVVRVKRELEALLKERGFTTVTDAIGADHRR

[18] = pharmacokinetics after IV and oral dosing; format: in vivo, mice
Procedure, shortened: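 Single IV and oral doses were given. Mice and rats received about 2 mg/kg IV and 5–50 mg/kg orally, with blood sampled over 30–48 h from 2 mice per time point or 2 rats. Dogs received 1 mg/kg by each route (n=3). Plasma was separated by centrifugation and assayed by LC/MS, and parameters were derived non-compartmentally.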

[19] = metabolic stability in liver microsomes; format: in vitro ADME; details: mouse
[20] = biological target: P. cynomolgi DHODH (Plasmodium cynomolgi, UniProt K6UE05); experiment: DHODH inhibition, DCIP-based assay; format: biochemical
P. cynomolgi DHODH, sequence (K6UE05 1-385): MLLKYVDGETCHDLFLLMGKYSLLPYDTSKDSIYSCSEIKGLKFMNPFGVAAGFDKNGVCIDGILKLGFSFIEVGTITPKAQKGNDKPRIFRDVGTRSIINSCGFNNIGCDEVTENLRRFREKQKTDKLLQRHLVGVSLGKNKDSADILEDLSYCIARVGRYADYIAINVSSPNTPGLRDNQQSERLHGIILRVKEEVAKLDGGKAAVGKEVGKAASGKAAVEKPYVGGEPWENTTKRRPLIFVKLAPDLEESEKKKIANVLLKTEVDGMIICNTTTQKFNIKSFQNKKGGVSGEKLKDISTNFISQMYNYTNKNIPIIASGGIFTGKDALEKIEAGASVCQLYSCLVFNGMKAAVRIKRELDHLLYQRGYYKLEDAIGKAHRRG

[21] = stability in plasma and blood; format: in vitro ADME; details: plasma 37°C over 5 h; blood over 4 h
[22] = system: P. falciparum field isolates; experiment: ex vivo 48 h schizont maturation assay; format: cell-based; details: Plasmodium falciparum, read-out: unbound EC50
Procedure, shortened: as §2

[23] = system: set of 100 human channels and enzymes; experiment: CEREP diversity panel; details: 10 μM ([…])
[24] = biological target: Human DHODH (Homo sapiens, UniProt Q02127); experiment: DHODH inhibition, DCIP-based assay; format: biochemical
Human DHODH, sequence (Q02127 whole entry): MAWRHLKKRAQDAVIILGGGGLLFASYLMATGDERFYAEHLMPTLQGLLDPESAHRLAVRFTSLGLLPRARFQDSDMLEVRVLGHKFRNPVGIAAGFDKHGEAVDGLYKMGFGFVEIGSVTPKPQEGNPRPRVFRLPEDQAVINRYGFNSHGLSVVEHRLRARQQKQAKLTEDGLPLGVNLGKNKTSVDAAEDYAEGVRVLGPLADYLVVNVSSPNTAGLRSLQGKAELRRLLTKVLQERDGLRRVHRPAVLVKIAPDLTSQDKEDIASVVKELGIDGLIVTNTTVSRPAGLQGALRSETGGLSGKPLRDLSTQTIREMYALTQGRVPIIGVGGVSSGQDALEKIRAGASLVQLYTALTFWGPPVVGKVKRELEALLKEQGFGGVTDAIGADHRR

[25] = P. falciparum SCID mouse efficacy model; format: in vivo; details: NOD-scid IL-2Rγnull (NSG), mouse, blood, oral
[26] = system: P. falciparum Pf3D7^0087/N9; experiment: P. falciparum SCID mouse efficacy model; format: in vivo
[27] = system: D10w/yDHODH P. falciparum cell line; experiment: growth inhibition of transgenic P. falciparum expressing yeast DHODH; format: cell-based
Procedure, shortened: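 D10 parasites transfected with yeast DHODH were grown in human erythrocytes in RPMI 1640 with 0.5% Albumax II. EC50 came from a 72 h dose–response growth assay read by SYBR Green DNA fluorescence.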

[28] = system: CYP isoforms (all isoforms tested); experiment: cytochrome P450 inhibition, other isoforms and time-dependent inhibition; format: in vitro ADME
Procedure, shortened: as §1

[29] = system: CYP isoforms; experiment: as above; format: in vitro ADME; details: 20 μM
Procedure, shortened: as §1

[30] = system: Ames tester strains; experiment: GLP Ames 5 strain test; details: with and without metabolic activation
[31] = system: P. falciparum 3D7; experiment: whole cell P. falciparum 3D7 blood stage 72 h assay, albumax media; format: cell-based; details: for EC50: Plasmodium falciparum, 3D7, 72 h

CYP2C9, sequence (P11712 whole entry, canonical isoform): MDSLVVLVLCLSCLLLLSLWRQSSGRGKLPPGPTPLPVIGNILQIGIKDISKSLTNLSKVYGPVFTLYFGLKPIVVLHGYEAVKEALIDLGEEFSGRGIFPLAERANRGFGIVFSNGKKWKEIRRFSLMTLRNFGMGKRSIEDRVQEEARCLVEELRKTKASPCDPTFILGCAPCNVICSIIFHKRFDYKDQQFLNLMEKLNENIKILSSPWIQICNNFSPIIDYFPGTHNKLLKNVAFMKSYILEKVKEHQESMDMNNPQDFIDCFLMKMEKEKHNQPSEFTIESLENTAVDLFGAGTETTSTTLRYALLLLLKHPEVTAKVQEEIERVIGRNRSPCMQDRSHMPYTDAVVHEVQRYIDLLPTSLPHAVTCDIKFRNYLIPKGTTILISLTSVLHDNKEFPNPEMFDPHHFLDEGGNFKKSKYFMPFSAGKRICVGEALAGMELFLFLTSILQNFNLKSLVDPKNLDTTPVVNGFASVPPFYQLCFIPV

In the case of `Cc1cc(Nc2ccc(C(F)(F)F)nc2)n2nc(C(C)(F)F)nc2n1` [DSM421, 2-(1,1-Difluoroethyl)-5-methyl-N-(6-(trifluoromethyl)pyridin-3-yl)-[1,2,4]triazolo[1,5-a]pyrimidin-7-amine], the inhibition at 20 µM [1] is reported as 22%, the “fold more soluble than DSM265” value [2] is reported as 6-80 fold and the IC50 [3] is reported as over 100 µM. For the same compound, the “activity on Ca_1.2 channel” value [4] was “no activity”, the “permeability across Caco-2 cell monolayers” value [5] was “high in both directions with no evidence for significant efflux” and the microsomal CLint at 1 μM [6] was under 7 µL/min/mg. The IC50 [7] was 0.053 µM, the “sensitivity of P. vivax versus P. falciparum field isolates” value [8] was “equivalent activity towards both species” and the “radical cure activity, liver stage” value [9] was “did not show radical cure activity”. The IC50 [10] was 5 µM, the “fold less active against PbDHODH than PfDHODH” value [10] was 100 fold and the “lag time before killing began” value ([11]; 10xEC50) was 48 h. The EC50 ([11]; read-out: EC50, 48 h growth assay (PRR)) was 0.043 µM, the EC50 ([11]; read-out: unbound EC50) was 0.022 µM and the EC50 [12] was 0.012 µM. The inhibition at 20 µM [13] was 45%, the “predicted unbound human clearance” value ([14]; allometric scaling of mice, rats and dogs IV unbound clearance) was 0.132 L/h/kg and the estimated human half-life ([14]; human) was ~ 78 h. For the same compound, the half-life ([14]; human, plasma, estimated human half-life) was 78 h, the “degradation in human hepatocyte incubations” value [15] was “minimal degradation” and the IC50 [16] was over 100 µM. For the same compound, the IC50 [17] was 22 µM, the “fold reduction of inhibitory activity in comparison to DSM265” value ([17]; rodent (rat) enzyme) was 10 fold and the “fold increase of plasma AUC” value ([18]; mice, oral, for a 9-fold increase in dose) was 13 fold. The half-life ([18]; mouse, plasma) was about 2 h, the Vd ([18]; mouse, plasma, iv, 2 mg/kg) was 0.9 L/kg and the clearance ([18]; mouse, plasma, iv, 2 mg/kg) was 0.306 L/h/kg. For the same compound, the Tmax ([18]; mouse, plasma, po) was 1 to 2 h, the bioavailability ([18]; mouse, plasma, po) was over 100% and the microsomal CLint at 1 μM [19] was under 7 µL/min/mg. The IC50 [20] was 0.012 µM, the “stability in plasma and blood” value [21] was “stable” and the EC50 [22] was 0.023 µM. For the same compound, the “inhibition in CEREP diversity panel” value [23] was “no significant inhibition”, the IC50 [24] was over 100 µM and the AUC(0-t) ([25]; 2.6 mg/kg/day) was 12.9 µg·h/mL. The AUC(0-t) ([25]; 5 mg/kg/day) was 30.8 µg·h/mL, the tolerability ([26]; SCID mice, oral QD 4 days) was “well tolerated and no adverse reactions were noted” and the “Cav at ED90” value ([26]; blood) was 0.53 mg/L. The “Cmin at 5 mg/kg/day” value ([26]; blood) was 0.33 µg/mL, the “Cmin at ED90” value ([26]; blood) was 0.1 mg/L and the “ED90 24 h after the last dose” value ([26]; oral QD for 4 days) was 2.6 mg/kg/day. The “dose giving maximum parasite killing” value ([26]; oral QD for 4 days) was at least 5 mg/kg/day, the “inhibition of D10w/yDHODH line” value [27] was “did not inhibit this line” and the EC50 ([27]; read-out: EC50 on D10 cells transfected with yeast DHODH) was over 10 µM. The IC50 [28] was over 20 µM, the “inhibition of the other CYP isoforms” value [29] was “no measurable inhibition” and the “GLP Ames 5 strain test result” value [30] was “no obvious cytotoxicity in any tester strain at any tested dose level”. The “fold less potent than DSM265 against P. falciparum 3D7 parasites” value [31] was 3 fold, the “fold lower intrinsic potency than DSM265 based on unbound concentrations” value ([31]; 48 and 72 h in vitro assays) was 10 fold and the EC50 ([31]; read-out: Pf3D7 EC50) was 0.014 µM. For the same compound, the EC50 ([31]; read-out: unbound EC50) was 0.007 µM.
